# Measurements from ChEMBL document CHEMBL1143266, “Synthesis of spiro[chroman-2,4'-piperidin]-4-one derivatives as acetyl-CoA carboxylase inhibitors” (Bioorg Med Chem Lett, 2009).
# Key:
# [1] = organism: Rattus norvegicus; assay: Inhibition of acetyl-CoA carboxylase in rat skeletal muscle by HPLC at 10 uM; format: tissue-based; conditions: Muscle tissue
# Summary of the method: (§1)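 Biotinylated enzyme bound on a streptavidin column, eluted with 5 mM biotin, and protein quantified by Bradford. Buffer was 50 mM HEPES pH 7.5, 20 mM MgCl₂, 10 mM tripotassium citrate, 0.075% BSA, 2 mM ATP, 1 mM acetyl-CoA and 17.6 mM NaHCO₃, stopped with 10% perchloric acid. HPLC read-out measured acetyl-CoA loss and/or malonyl-CoA formation.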
# [2] = Inhibition of acetyl-CoA carboxylase in rat skeletal muscle by HPLC; format: tissue-based, Muscle tissue
# [3] = organism: Rattus norvegicus; assay: Inhibition of acetyl-CoA carboxylase in rat skeletal muscle by HPLC at 5 uM; format: tissue-based; conditions: Muscle tissue; summary of the method: as §1
# [4] = (§2) Inhibition of acetyl-CoA carboxylase in rat skeletal muscle by HPLC at 1 uM/L; format: tissue-based, Muscle tissue; summary of the method: as §1
# [5] = organism: Rattus norvegicus; assay: as §2; format: tissue-based; conditions: Muscle tissue; summary of the method: as §1
# [6] = Membrane permeability at pH 6.8 by PAMPA; format: ADME; conditions: read-out: permeability
# [7] = system: Mus musculus; assay: Reduction in respiratory quotient in ip dosed C57BL/6J mouse administered once a day for 8 days measured after 24 hrs of day 7 acclimatization in presence of high carbohydrate; format: functional, organism-based
# Summary of the method: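 C57BL/6J mice aged 7–8 weeks on normal chow (carbohydrate 64%, fat 7%, protein 20%), n = 8 per group, got vehicle or 30 or 60 mg/kg ip once daily for 8 days. After 24 h cage acclimatization from day 7, O₂ consumption and CO₂ production were recorded immediately post-dose. The first 30 min were excluded, and RQ was averaged over the initial 8 h and compared by Student's t test.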
SMILES,inhibition [1],IC50 [2],further results
O=C1CC2(CCN(C(=O)c3cc(-c4ccccc4)nc(-c4ccccc4)c3)CC2)Oc2cc(N3CCCCC3)ccc21,> 90%,36 nM,–
O=C1CC2(CCN(C(=O)N3c4ccccc4Oc4ccccc43)CC2)Oc2ccccc21,–,–,inhibition [3]: 51%
CCCC(=O)Nc1ccc2c(c1)C(=O)CC1(CCN(C(=O)N3c4ccccc4CCc4ccccc43)CC1)O2,4%,–,–
O=C1CC2(CCN(C(=O)N3c4ccccc4Sc4ccccc43)CC2)Oc2ccc(N3CCOCC3)cc21,64%,–,–
O=C1CC2(CCN(C(=O)N3c4ccccc4Oc4ccccc43)CC2)Oc2ccc(N3CCOCC3)cc21,–,–,IC50 [4]: 99 nM
CCCC(=O)Nc1ccc2c(c1)C(=O)CC1(CCN(C(=O)N3c4ccccc4Oc4ccccc43)CC1)O2,–,–,IC50 [4]: 101 nM
O=C1CC2(CCN(C(=O)N3c4ccccc4Oc4ccccc43)CC2)Oc2ccc(N3CCCC3=O)cc21,–,–,IC50 [4]: 236 nM
COc1cc(C(=O)N2CCC3(CC2)CC(=O)c2cc(-c4nc[nH]n4)ccc2O3)nc2c(OC)cccc12,–,–,inhibition [5]: 100%
CCCC(=O)Nc1ccc2c(c1)C(=O)CC1(CCN(C(=O)N3c4ccccc4Sc4ccccc43)CC1)O2,48%,–,–
CN1CCN(c2ccc3c(c2)OC2(CCN(C(=O)c4cc(-c5ccccc5)nc(-c5ccccc5)c4)CC2)CC3=O)CC1,> 90%,27 nM,–
O=C1CC2(CCN(C(=O)N3c4ccccc4Oc4ccccc43)CC2)Oc2cc(N3CCOCC3)ccc21,–,–,IC50 [4]: 208 nM
O=C1CC2(CCN(C(=O)N3c4ccccc4Sc4ccccc43)CC2)Oc2ccccc21,16%,–,–
O=C(c1c2ccccc2cc2ccccc12)N1CCC(N2CCC[C@@H](C(=O)N3CCOCC3)C2)CC1,> 90%,–,–
O=C1CC2(CCN(C(=O)c3cc(-c4ccccc4)nc(-c4ccccc4)c3)CC2)Oc2cc(N3CCOCC3)ccc21,> 90%,26 nM,–
CC1COCC(C)N1c1ccc2c(c1)OC1(CCN(C(=O)c3cc(-c4ccccc4)nc(-c4ccccc4)c3)CC1)CC2=O (centres undefined),> 90%,59 nM,–
COc1cc(C(=O)N2CCC3(CC2)CC(=O)c2cc(Nc4ccnn4C)ccc2O3)nc2c(OC)cccc12,–,–,inhibition [5]: 100%
O=C1CC2(CCN(C(=O)N3c4ccccc4CCc4ccccc43)CC2)Oc2ccc(N3CCOCC3)cc21,7%,–,–
Cc1cc2c(cc1N1CCOCC1)C(=O)CC1(CCN(C(=O)c3cc(-c4ccccc4)nc(-c4ccccc4)c3)CC1)O2,> 90%,2 nM,–

# Second part, led by results:
inhibition [1],IC50 [2],SMILES,further results
> 90%,1200 nM,O=C1CC2(CCN(C(=O)c3cc(-c4ccccc4)nc(-c4ccccc4)c3)CC2)Oc2ccccc21,–
> 90%,61 nM,CC(=O)N[C@H](C)C#Cc1ccc2c(c1)C(=O)CC1(CCN(C(=O)c3cc(-c4ccccc4)nc(-c4ccccc4)c3)CC1)O2,–
83%,–,CCCC(=O)N(C)c1ccc2c(c1)C(=O)C(C)(C)C1(CCN(C(=O)c3cc(-c4ccccc4)nc(-c4ccccc4)c3)CC1)O2,–
> 90%,14 nM,O=C1CC2(CCN(C(=O)c3cc(-c4ccccc4)nc(-c4ccccc4)c3)CC2)Oc2ccc(N3CCCC3=O)cc21,Papp [6]: 26.8 ×10⁻⁶ cm/s; Activity [7]: Dose-dependent effect
> 90%,61 nM,O=C1CC2(CCN(C(=O)c3cc(-c4ccccc4)nc(-c4ccccc4)c3)CC2)Oc2cc(N3CCCC3)ccc21,–
> 90%,6 nM,CCCC(=O)Nc1ccc2c(c1)C(=O)CC1(CCN(C(=O)c3cc(-c4ccccc4)nc(-c4ccccc4)c3)CC1)O2,–
44%,–,CC1(C)C(=O)c2ccccc2OC12CCN(C(=O)c1cc(-c3ccccc3)nc(-c3ccccc3)c1)CC2,–
> 90%,6 nM,O=C1CC2(CCN(C(=O)c3cc(-c4ccccc4)nc(-c4ccccc4)c3)CC2)Oc2ccc(N3CCOCC3)cc21,–
